Test results as given in ChEMBL document CHEMBL2157928, “Diarylheptanoid glycosides from Tacca plantaginea and their effects on NF-κB activation and PPAR transcriptional activity” (Bioorg Med Chem Lett, 2012).
pEC50, pIC50: −log10 of the molar value.

Tests used:
Assay type in all cases: cell-based
[1] = molecular target: T1, Peroxisome proliferator-activated receptor alpha (Homo sapiens, UniProt Q07869); assay: Transactivation of GAL4-fused PPARalpha ligand binding domain transfected in human HepG2 cells after 20 hrs by luciferase reporter gene assay
T1 sequence (Q07869 whole entry): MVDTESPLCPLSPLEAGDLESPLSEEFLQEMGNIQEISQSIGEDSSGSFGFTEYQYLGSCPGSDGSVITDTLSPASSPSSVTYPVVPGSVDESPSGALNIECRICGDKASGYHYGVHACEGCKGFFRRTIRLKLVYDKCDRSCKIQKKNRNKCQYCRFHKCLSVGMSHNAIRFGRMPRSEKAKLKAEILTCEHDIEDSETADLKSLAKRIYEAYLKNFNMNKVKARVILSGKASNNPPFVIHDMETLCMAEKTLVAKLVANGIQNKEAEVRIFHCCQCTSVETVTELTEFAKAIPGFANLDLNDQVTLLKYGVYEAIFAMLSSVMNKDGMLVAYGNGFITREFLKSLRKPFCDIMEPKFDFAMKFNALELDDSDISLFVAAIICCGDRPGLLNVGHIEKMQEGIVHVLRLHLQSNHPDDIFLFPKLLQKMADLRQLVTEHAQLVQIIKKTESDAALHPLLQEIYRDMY
In short: (§1)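 PPARα transactivation was measured by luciferase reporter in HepG2 cells. Activity was compared with a vehicle group, and ciprofibrate (1 µM) was the positive control.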

[2] = molecular target: T2, Peroxisome proliferator-activated receptor alpha (Homo sapiens) (UniProt Q07869); assay: Transactivation of GAL4-fused PPARalpha ligand binding domain transfected in human HepG2 cells at 10 uM after 20 hrs by luciferase reporter gene assay relative to control; in short: as §1
T2 sequence (whole entry): T1 sequence (Q07869 whole entry)

[3] = molecular target: T3, Peroxisome proliferator-activated receptor (Homo sapiens, UniProt P37231+Q07869+Q03181); assay: (§2) Transactivation of PPAR transfected in human HepG2 cells after 20 hrs by luciferase reporter gene assay
T3 sequence (P37231 whole entry): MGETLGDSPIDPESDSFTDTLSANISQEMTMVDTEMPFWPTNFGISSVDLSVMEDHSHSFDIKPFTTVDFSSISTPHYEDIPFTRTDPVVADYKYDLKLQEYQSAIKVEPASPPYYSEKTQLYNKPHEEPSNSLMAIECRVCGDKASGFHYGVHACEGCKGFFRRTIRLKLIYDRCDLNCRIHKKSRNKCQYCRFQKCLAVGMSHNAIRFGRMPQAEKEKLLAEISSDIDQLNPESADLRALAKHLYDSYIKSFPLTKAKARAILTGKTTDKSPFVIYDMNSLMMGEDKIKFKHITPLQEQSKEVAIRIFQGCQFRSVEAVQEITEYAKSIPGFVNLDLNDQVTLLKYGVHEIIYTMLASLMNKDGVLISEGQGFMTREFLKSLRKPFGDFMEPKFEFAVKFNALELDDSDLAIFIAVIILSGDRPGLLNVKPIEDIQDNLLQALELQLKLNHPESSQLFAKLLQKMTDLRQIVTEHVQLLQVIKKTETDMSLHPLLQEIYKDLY
T3 sequence (Q07869 whole entry): T1 sequence (Q07869 whole entry)
T3 sequence (Q03181 whole entry): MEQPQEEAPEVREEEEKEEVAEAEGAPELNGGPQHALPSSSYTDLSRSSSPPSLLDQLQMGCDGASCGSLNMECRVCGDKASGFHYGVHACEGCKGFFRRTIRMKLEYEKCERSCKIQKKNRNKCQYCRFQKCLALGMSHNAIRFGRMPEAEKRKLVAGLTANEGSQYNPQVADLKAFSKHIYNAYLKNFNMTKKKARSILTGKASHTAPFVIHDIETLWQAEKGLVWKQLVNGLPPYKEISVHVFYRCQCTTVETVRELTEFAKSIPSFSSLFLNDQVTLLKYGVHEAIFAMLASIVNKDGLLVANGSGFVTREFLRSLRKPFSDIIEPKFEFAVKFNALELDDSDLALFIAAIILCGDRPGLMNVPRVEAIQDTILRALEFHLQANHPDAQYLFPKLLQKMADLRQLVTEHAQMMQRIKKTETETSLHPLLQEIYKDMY

[4] = molecular target: Peroxisome proliferator-activated receptor (Homo sapiens) (UniProt P37231+Q07869+Q03181); assay: as §2
HepG2 [5] = assay: Cytotoxicity against human HepG2 cells assessed as cell viability at 10 uM after 24 hrs by MTS assay; conditions: hepg2, 24 h
[6] = molecular target: T4, Peroxisome proliferator-activated receptor delta (Homo sapiens) (UniProt Q03181); assay: (§3) Transactivation of GAL4-fused PPARbeta (delta) ligand binding domain transfected in human HepG2 cells after 20 hrs by luciferase reporter gene assay
T4 sequence (whole entry): T3 sequence (Q03181 whole entry)
In short: (§4)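 For PPARβ(δ), luciferase transactivation was measured in HepG2 cells against a vehicle group, with L-165041 (1 µM) as positive control. EC50 came from the dose–response, given as mean ± SD (n = 3), with a cutoff of EC50 > 50 µM for inactivity.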

[7] = molecular target: T5, Peroxisome proliferator-activated receptor delta (Homo sapiens, UniProt Q03181); assay: as §3; in short: as §4
T5 sequence (Q03181 whole entry): T3 sequence (Q03181 whole entry)

[8] = (§5) Inhibition of NF-kappaB expressed in human HepG2 cells assessed as inhibition of TNFalpha-induced luciferase activity preincubated for 1 hr followed by TNFalpha challenge measured after 1 hr by reporter gene assay
In short: (§6)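 HepG2 cells transfected with an NF-κB-luciferase reporter were pretreated with compound at 0.1, 1 and 10 µM, then stimulated with TNF-α at 10 ng/mL. Sulfasalazine at 10 µM served as positive control. Luciferase activity was read. Data are mean ± SD (n = 3), with Dunnett's multiple comparison test, and IC50 was derived from the dose–response.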

[9] = molecular target: T6, Peroxisome proliferator-activated receptor gamma (Homo sapiens, UniProt P37231); assay: Transactivation of GAL4-fused PPARgamma ligand binding domain transfected in human HepG2 cells after 20 hrs by luciferase reporter gene assay
T6 sequence (P37231 whole entry): T3 sequence (P37231 whole entry)

HepG2 [10] = assay: as §5; in short: as §6
[11] = molecular target: T7, Peroxisome proliferator-activated receptor gamma (Homo sapiens) (UniProt P37231); assay: Transactivation of GAL4-fused PPARgamma ligand binding domain transfected in human HepG2 cells assessed as upregulation of gene expression at 10 uM by luciferase reporter gene assay relative to control
T7 sequence (whole entry): T3 sequence (P37231 whole entry)
In short: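 In HepG2 cells, PPARγ luciferase transactivation was expressed as fold over the vehicle group. Troglitazone (1 µM) was the positive control, and significance was set against vehicle at p < 0.01.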

pEC50 [1]	fold change (FC) [2]	EC50 [3] [µM]	Activity [4]	Activity [6]	pEC50 [7]	pIC50 [8]	pEC50 [9]	fold change (FC) [11]	SMILES	Activity (HepG2 [5])	inhibition (HepG2 [10])
4.33	1.4	7	Dose-dependent effect	Dose-dependent effect	4.96	< 5.00	< 4.30	–	O=C(CCCCc1ccc(O[C@@H]2O[C@H](CO)[C@@H](O)[C@H](O)[C@H]2O)c(O)c1)CCc1ccc(O[C@@H]2O[C@H](CO)[C@@H](O)[C@H](O)[C@H]2O)c(O)c1 [PLANTAGINEOSIDE A]	Non-toxic	–
< 4.30	–	1.2	Dose-dependent effect	Dose-dependent effect	4.53	5.21	< 4.30	–	OC[C@H]1O[C@@H](O[C@H](CCc2ccc(O)cc2)C[C@H](O)CCc2ccc(O)cc2)[C@H](O)[C@@H](O)[C@@H]1O	Non-toxic	Dose-dependent effect
< 4.30	–	5.2	Dose-dependent effect	Dose-dependent effect	4.52	5.10	< 4.30	–	OC[C@H]1O[C@@H](O[C@@H]2C[C@H](CCc3ccc(O)c(O)c3)O[C@H](c3ccc(O)c(O)c3)C2)[C@H](O)[C@@H](O)[C@@H]1O [PLANTAGINEOSIDE C]	Non-toxic	Dose-dependent effect
< 4.30	1.3	9.9	Dose-dependent effect	Dose-dependent effect	4.64	5.03	< 4.30	–	OC[C@H]1O[C@@H](O[C@H](CCc2ccc(O)c(O)c2)C[C@H](O)CCc2ccc(O)c(O)c2)[C@H](O)[C@@H](O)[C@@H]1O	Non-toxic	Dose-dependent effect
–	–	–	–	–	6.19	–	–	–	CCCc1c(OCCCOc2ccc(OCC(=O)O)cc2)ccc(C(C)=O)c1O	–	–
4.37	1.4	0.3	Dose-dependent effect	Dose-dependent effect	4.81	6.05	< 4.30	–	OC[C@H]1O[C@@H](O[C@H](CCc2ccc(O)c(O)c2)C[C@H](O)CCc2ccc(O)cc2)[C@H](O)[C@@H](O)[C@@H]1O	Non-toxic	Dose-dependent effect
< 4.30	1.3	10.4	Dose-dependent effect	Dose-dependent effect	4.88	< 5.00	4.48	1.5	OC[C@H]1O[C@@H](Oc2ccc(CCCC[C@H](O)CCc3ccc(O[C@@H]4O[C@H](CO)[C@@H](O)[C@H](O)[C@H]4O)c(O)c3)cc2O)[C@H](O)[C@@H](O)[C@@H]1O [PLANTAGINEOSIDE B]	Non-toxic	–

SMILES	pEC50 [1]	fold change (FC) [2]	EC50 [3] [µM]	Activity [4]	Activity [6]	pEC50 [7]	pIC50 [8]	pEC50 [9]	fold change (FC) [11]	Activity (HepG2 [5])	inhibition (HepG2 [10])
O=C(O)c1cc(/N=N/c2ccc(S(=O)(=O)Nc3ccccn3)cc2)ccc1O [SULFASALAZINE]	–	–	–	–	–	–	6.05	–	–	–	–
